Measured values pooled from the literature.
Compare with care: the assays were run in different laboratories.
Target: Cytochrome P450 1A2 (CYP1A2, Homo sapiens, UniProt P05177)
Observed: enzyme activity
Mode: inhibitor
One construct used (P05177 1-516): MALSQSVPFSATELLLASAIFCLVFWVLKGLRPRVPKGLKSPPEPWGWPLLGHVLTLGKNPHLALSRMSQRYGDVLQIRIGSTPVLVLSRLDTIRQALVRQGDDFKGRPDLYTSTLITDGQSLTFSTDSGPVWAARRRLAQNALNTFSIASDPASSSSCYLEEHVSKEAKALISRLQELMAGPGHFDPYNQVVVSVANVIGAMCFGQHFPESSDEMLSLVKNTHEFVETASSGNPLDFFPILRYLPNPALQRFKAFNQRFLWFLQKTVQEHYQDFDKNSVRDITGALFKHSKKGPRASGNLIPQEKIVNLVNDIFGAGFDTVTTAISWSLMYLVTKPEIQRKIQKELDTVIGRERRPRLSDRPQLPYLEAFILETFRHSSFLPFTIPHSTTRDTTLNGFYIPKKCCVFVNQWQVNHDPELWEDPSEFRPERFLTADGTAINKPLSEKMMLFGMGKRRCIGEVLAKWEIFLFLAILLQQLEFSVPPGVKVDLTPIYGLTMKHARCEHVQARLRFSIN

CCCN(CCC)CCc1cccc2c1CC(=O)N2 — IC50 (fluorescence): 540 µM
CCn1c(C(=O)N(C2CC2)C2CC2)cc2c3c(ncn3C)c(Nc3cc(C)n(C)n3)nc21 — Ki (human; liver microsomes): 0.6 µM
COc1ccc2c(Cc3ccccc3F)c3[n+](cc2c1OC)CCc1cc2c(cc1-3)OCO2 — IC50: > 10 µM
C[C@H]1CN(c2n[nH]c3nc(N[C@H]4CC[C@H](NS(=O)(=O)CCC(F)(F)F)CC4)ncc23)CCO1 — IC50: > 100 µM
C#Cc1cccc(-c2cc(=O)c3ccccc3o2)c1 — Ki (6 min; pH 7.6): 0.8 µM
CC(CN1c2ccccc2Sc2ccccc21)N(C)C (stereo not drawn) — IC50 (fluorescence): 1 µM
CCc1cc(/C(C)=N/OCc2ccc(C3CCCCC3)c(C(F)(F)F)c2)ccc1CN1CC(C(=O)O)C1 — IC50 (human; liver microsomes; 20 min): > 1.1 µM
N#Cc1ccnc(Oc2nn([C@H]3C[C@H](F)C3)c3ncnc(N)c23)c1 — IC50 (human; liver microsomes; 10 min): 20.8 µM
COc1ccc2c(Cc3ccccc3F)c3n(c(=O)c2c1OC)CCc1cc2c(cc1-3)OCO2 — IC50: > 10 µM
Cc1ccc2nc(-c3ccccc3)c(CNc3ccc(F)cc3)n2c1 — IC50: 1.8 µM
Nc1nc(N)c2nc(CNc3cccc4ccccc34)cnc2n1 — IC50 (luciferase): 72.4 µM
C#Cc1cccc2oc(-c3ccccc3)cc(=O)c12 — Ki (6 min; pH 7.6): 0.81 µM
